Test results taken from ChEMBL document CHEMBL4680346, “Novel arylcarbamate-N-acylhydrazones derivatives as promising BuChE inhibitors: Design, synthesis, molecular modeling and biological evaluation” (Bioorg Med Chem, 2021).

Legend:
[1] = target: Acetylcholinesterase (Electrophorus electricus) (UniProt O42275); test: Inhibition of Electrophorus electricus AChE at 100 uM using acetylthiocholine iodide as substrate preincubated for 15 mins followed by substrate addition and measured after 4 mins by Ellman's method; settings: time 19.0 min
[2] = target: Acetylcholinesterase (Electrophorus electricus, UniProt O42275); test: Inhibition of Electrophorus electricus AChE using acetylthiocholine iodide as substrate preincubated for 15 mins followed by substrate addition and measured after 4 mins by Ellman's method
[3] = target: T1, Cholinesterase (Equus caballus, UniProt P81908); test: Inhibition of equine serum BuChE using butyrylthiocholine chloride as substrate preincubated for 15 mins followed by substrate addition and measured after 4 mins by Ellman's method; type: cell-free
[4] = target: Cholinesterase (Equus caballus) (UniProt P81908); test: Inhibition of equine serum BuChE at 100 uM using butyrylthiocholine chloride as substrate preincubated for 15 mins followed by substrate addition and measured after 4 mins by Ellman's method; type: cell-free
[5] = target: Cholinesterase (Equus caballus) (UniProt P81908); test: Inhibition of equine serum BuChE at 10 uM using butyrylthiocholine chloride as substrate preincubated for 15 mins followed by substrate addition and measured after 4 mins by Ellman's method; type: cell-free; settings: time 19.0 min
[6] = target: T1, Cholinesterase; test: Non-Competitive inhibition of equine serum BuChE using varying concentrations of butyrylthiocholine iodide as substrate by Lineweaver-burk plot analysis; type: cell-free
How it was run: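 Equine serum BuChE kinetics by the Ellman read-out with butyrylthiocholine at 0.025–2.0 mM. Run without inhibitor and with inhibitor at 0.5 and 1.0 µM. Reciprocal initial rate was plotted against reciprocal substrate concentration (Lineweaver-Burk) to assign the inhibition mode.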

Chain of Acetylcholinesterase (Electrophorus electricus) (O42275 24-633 limits assumed): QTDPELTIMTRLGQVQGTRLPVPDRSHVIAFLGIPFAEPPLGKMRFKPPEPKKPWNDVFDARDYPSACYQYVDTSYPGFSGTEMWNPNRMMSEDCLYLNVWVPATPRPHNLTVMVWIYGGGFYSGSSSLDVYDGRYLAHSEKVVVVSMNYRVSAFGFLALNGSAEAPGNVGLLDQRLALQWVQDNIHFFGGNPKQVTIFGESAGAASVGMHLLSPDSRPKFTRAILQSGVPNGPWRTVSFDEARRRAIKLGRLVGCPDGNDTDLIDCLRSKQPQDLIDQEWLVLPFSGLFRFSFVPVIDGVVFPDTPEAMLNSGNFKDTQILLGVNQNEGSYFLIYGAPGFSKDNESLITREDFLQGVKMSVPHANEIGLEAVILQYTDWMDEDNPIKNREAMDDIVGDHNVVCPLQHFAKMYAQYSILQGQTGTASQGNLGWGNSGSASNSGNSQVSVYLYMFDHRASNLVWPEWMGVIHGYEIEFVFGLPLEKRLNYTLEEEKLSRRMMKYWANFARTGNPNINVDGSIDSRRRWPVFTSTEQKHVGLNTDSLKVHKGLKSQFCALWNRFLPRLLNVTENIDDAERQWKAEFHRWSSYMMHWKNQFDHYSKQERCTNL
Chain of Acetylcholinesterase (O42275 whole entry): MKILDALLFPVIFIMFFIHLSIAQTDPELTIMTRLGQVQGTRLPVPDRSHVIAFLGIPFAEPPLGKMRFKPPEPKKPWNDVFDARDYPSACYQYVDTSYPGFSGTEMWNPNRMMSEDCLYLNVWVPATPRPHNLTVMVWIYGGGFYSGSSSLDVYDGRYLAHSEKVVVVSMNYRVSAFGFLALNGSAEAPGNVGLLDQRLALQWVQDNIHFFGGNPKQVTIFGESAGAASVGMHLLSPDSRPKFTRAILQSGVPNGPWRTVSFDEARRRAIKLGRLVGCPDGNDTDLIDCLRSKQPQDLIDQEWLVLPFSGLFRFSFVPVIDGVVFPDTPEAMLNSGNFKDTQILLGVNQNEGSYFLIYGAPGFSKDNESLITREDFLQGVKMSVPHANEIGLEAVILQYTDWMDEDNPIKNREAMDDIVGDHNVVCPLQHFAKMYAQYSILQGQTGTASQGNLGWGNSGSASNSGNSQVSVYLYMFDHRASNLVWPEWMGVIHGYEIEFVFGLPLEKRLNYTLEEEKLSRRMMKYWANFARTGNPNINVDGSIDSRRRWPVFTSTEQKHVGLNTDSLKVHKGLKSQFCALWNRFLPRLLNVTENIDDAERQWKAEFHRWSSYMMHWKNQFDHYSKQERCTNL
T1 sequence (P81908 whole entry): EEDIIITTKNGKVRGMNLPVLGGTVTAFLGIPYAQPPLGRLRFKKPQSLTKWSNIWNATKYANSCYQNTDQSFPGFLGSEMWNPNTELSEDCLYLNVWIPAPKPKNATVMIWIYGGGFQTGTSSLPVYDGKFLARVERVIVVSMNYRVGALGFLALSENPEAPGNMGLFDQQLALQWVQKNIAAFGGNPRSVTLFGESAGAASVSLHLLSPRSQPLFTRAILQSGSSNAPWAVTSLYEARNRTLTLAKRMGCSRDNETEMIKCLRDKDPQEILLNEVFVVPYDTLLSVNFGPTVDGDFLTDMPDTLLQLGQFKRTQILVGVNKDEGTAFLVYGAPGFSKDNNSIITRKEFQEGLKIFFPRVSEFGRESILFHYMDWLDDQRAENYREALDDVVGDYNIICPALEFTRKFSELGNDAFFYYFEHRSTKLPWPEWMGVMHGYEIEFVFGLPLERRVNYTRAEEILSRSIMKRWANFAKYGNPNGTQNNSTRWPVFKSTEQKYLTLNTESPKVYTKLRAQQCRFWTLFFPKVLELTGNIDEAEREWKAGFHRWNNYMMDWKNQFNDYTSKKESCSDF
Chain of Cholinesterase (Equus caballus) (P81908 whole entry): as above

Structure (SMILES) | inhibition [1] [%] | IC50 [2] [µM] | IC50 [3] [µM] | inhibition [4] [%] | inhibition [5] [%] | Ki [6] [µM]
CN(C)C(=O)Oc1ccc(/C=N/NC(=O)c2cccc(O)c2)cc1 | 9.65 | > 100 | 29.3 | 75.2 | 42.1 | –
CN(C)C(=O)Oc1ccccc1/C=N/NC(=O)c1cccc(O)c1 | 18.2 | > 100 | 0.56 | 82 | 74.9 | –
COc1cc(C(=O)N/N=C/c2ccc(OC(=O)N(C)C)c(OC)c2)ccc1O | 29.2 | > 100 | 9.98 | 49.7 | 57.3 | –
COc1ccc(C(=O)N/N=C/c2ccccc2OC(=O)N(C)C)cc1OC | 21.9 | > 100 | 0.31 | 74 | 62.1 | –
CN(C)C(=O)Oc1ccccc1/C=N/NC(=O)c1ccc(O)cc1 | 11.1 | > 100 | 0.18 | 80.9 | 76.4 | –
COc1ccc(C(=O)N/N=C/c2ccc(OC(=O)N(C)C)cc2)cc1OC | 28.3 | > 100 | > 100 | 37.8 | 11.4 | –
COc1cc(C(=O)N/N=C/c2ccc(OC(=O)N(C)C)cc2)ccc1O | 20.1 | > 100 | 21.9 | 63.9 | 44.6 | –
COc1cc(/C=N/NC(=O)c2ccc(O)cc2)ccc1OC(=O)N(C)C | 23.6 | > 100 | 0.94 | 73.4 | 68.4 | –
COc1cc(/C=N/NC(=O)c2cccc(O)c2)ccc1OC(=O)N(C)C | 19.9 | > 100 | 7.65 | 62.2 | 50.1 | –
CN(C)C(=O)Oc1ccc(/C=N/NC(=O)c2ccc(O)cc2)cc1 | 11.7 | > 100 | > 100 | 31 | 10.4 | –
COc1cc(C(=O)N/N=C/c2ccccc2OC(=O)N(C)C)ccc1O | 24.9 | > 100 | 0.07 | 77.8 | 73 | 97
COc1ccc(C(=O)N/N=C/c2ccc(OC(=O)N(C)C)c(OC)c2)cc1OC | 24.7 | > 100 | 2.07 | 78.5 | 74.8 | –
